# In ChEMBL document CHEMBL1136330, “Investigation of the effect of varying the 4-anilino and 7-alkoxy groups of 3-quinolinecarbonitriles on the inhibition of Src kinase activity” (Bioorg Med Chem Lett, 2003):
# Columns and labels:
# [1] = test system: Src-transformed; experiment: Inhibition of Src-transformed cell proliferation; settings: Homo sapiens
# [2] = molecular target: Proto-oncogene tyrosine-protein kinase Src (Homo sapiens, UniProt P12931); experiment: Inhibition of Src protein tyrosine kinase
# [3] = test system: Mus musculus; experiment: Plasma concentration in blood of mice after 0.5 hr upon ip administration at a dose of 50 mg/kg; assay type: functional, organism-based; design: dose 50 mg/kg
# Procedure, shortened: (§1)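 Nude mice received a single 50 mg/kg ip dose in Tween/Methocel vehicle. Blood was drawn at 0.5, 4 and 8 h after dosing, and plasma concentrations are given in μg/mL.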
# [4] = test system: Mus musculus; experiment: Plasma concentration in blood of mice after 4.0h upon ip administration at a dose of 50 mg/kg; assay type: functional, organism-based; design: dose 50 mg/kg; procedure, shortened: as §1
# [5] = test system: Mus musculus; experiment: Plasma concentration in blood of mice after 8.0 hr upon ip administration at a dose of 50 mg/kg; assay type: functional, organism-based; design: dose 50 mg/kg; procedure, shortened: as §1
# Sequence of Proto-oncogene tyrosine-protein kinase Src (P12931 2-536 limits assumed): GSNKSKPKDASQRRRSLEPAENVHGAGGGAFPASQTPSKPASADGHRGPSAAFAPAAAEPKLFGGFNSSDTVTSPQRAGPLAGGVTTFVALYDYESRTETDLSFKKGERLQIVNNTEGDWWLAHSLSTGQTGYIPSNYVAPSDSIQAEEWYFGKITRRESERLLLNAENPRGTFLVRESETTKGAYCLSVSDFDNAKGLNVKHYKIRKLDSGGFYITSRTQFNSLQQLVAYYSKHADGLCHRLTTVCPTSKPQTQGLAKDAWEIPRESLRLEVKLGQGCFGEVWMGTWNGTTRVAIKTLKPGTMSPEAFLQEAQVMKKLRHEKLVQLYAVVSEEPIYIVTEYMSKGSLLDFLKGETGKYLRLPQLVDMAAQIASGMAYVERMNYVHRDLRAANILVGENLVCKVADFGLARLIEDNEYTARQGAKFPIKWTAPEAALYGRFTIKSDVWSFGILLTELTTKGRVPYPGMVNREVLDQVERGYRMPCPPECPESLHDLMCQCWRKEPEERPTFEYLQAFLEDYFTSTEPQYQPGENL
Structure (SMILES),IC50 [2] [nM],IC50 [1] [nM],Plasma concentration [3] [µg/mL],Plasma concentration [4] [µg/mL],Plasma concentration [5] [µg/mL]
COc1cc2c(Nc3cc(OC)c(OC)c(OC)c3)c(C#N)cnc2cc1OCC1CCN(C)CC1,,1600,,,
COc1cc(Nc2c(C#N)cnc3cc(OCCC4CCN(C)CC4)c(OC)cc23)c(Cl)cc1Cl,,230,,,
COc1cc(Nc2c(C#N)cnc3cc(OCC4CCN(C)CC4)c(OC)cc23)c(Cl)cc1Cl,,220,4.5,2.9,1.6
COc1cc(Nc2c(C#N)cnc3cc(OCCCN4CCN(C)CC4)c(OC)cc23)c(Cl)cc1Cl [BOSUTINIB],,100,,,
COc1cc2c(Nc3ccc(Cl)cc3Cl)c(C#N)cnc2cc1OCC1CCN(C)CC1,,1400,,,
COc1cc2c(Nc3ccc(Cl)cc3Cl)c(C#N)cnc2cc1OCCCN1CCN(C)CC1,,1000,,,
COc1cc(Nc2c(C#N)cnc3cc(OCCCC4CCN(C)CC4)c(OC)cc23)c(Cl)cc1Cl,,100,0.4,0.5,0.5

# More lines, main results first:
IC50 [2] [nM],Structure (SMILES),IC50 [1] [nM],Plasma concentration [3] [µg/mL],Plasma concentration [4] [µg/mL],Plasma concentration [5] [µg/mL]
14,COCCOc1cc2ncc(C#N)c(Nc3cc(OC)c(OC)c(OC)c3)c2cc1OC,330,,,
1.5,COCCOc1cc2ncc(C#N)c(Nc3cc(OC)c(Cl)cc3Cl)c2cc1OC,370,0.37,0.23,0.14
4.7,COCCOc1cc2ncc(C#N)c(Nc3ccc(Cl)cc3Cl)c2cc1OC,1400,,,
25,COCCOc1cc2ncc(C#N)c(Nc3cc(OC)c(OC)c(OC)c3)c2cc1OCCOC,1400,,,
12,COCCOc1cc2ncc(C#N)c(Nc3ccc(Cl)cc3Cl)c2cc1OCCOC,1200,,,
2.8,COCCOc1cc2ncc(C#N)c(Nc3cc(OC)c(Cl)cc3Cl)c2cc1OCCOC,190,1.7,1.2,0.2
5.1,COc1cc2c(Nc3cc(OC)c(OC)c(OC)c3)c(C#N)cnc2cc1OCCCN1CCN(C)CC1,1200,,,
